# Active and inactive are the calls of the source. The rule behind the calls is not given here.
# Target: T1, Proteasome subunit beta type-10 (Homo sapiens) (UniProt P40306)
# T1 sequence (whole entry): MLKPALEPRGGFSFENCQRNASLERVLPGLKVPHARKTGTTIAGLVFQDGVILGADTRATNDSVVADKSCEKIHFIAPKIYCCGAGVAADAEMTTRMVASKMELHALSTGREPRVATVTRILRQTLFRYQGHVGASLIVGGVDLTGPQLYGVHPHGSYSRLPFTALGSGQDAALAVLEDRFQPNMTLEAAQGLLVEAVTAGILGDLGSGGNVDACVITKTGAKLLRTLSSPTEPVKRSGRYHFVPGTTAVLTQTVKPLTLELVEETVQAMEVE
# Test: Inhibition of human immunoproteasome beta 2i subunit at 10 uM using Boc-LRR-AMC as substrate preincubated for 30 mins followed by substrate addition measured for 120 mins by fluorescence based assay
# Conditions: not given
# How it was run: (§1)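 Purified human immunoproteasome or constitutive proteasome subunit activities measured with fluorogenic substrates in presence of 10 μM compound; reported as residual activity.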
row,Compound,inhibition
1,COc1cccc(-c2coc3cc4oc(=O)c(-c5nsc(=O)o5)c(C)c4cc23)c1,inactive
2,Cc1c(-c2nsc(=O)o2)c(=O)oc2cc3occ(-c4ccc(F)cc4)c3cc12,inactive
3,Cc1c(-c2nsc(=O)o2)c(=O)oc2cc3occ(-c4cccs4)c3cc12,inactive

# Target: T2, Proteasome subunit beta type-8 (Homo sapiens, UniProt P28062)
# T2 sequence (P28062 whole entry): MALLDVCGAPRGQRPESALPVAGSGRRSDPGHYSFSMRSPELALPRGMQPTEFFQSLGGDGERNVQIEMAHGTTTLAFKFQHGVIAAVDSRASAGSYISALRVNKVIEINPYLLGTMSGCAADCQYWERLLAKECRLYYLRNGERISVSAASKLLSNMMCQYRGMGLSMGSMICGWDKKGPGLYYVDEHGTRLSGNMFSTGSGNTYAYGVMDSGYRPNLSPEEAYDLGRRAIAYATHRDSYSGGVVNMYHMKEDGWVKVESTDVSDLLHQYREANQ
# Test: Inhibition of human immunoproteasome beta 5i subunit using Suc-LLVY-AMC as substrate preincubated for 30 mins followed by substrate addition and measured for 120 mins by fluorescence based assay
# Conditions: not given
row,Compound,IC50 [nM]
1,COc1cccc(-c2coc3cc4oc(=O)c(-c5nsc(=O)o5)c(C)c4cc23)c1,226
2,Cc1c(-c2nsc(=O)o2)c(=O)oc2cc3occ(-c4ccc(F)cc4)c3cc12,200
3,Cc1c(CCC(=O)ON2C(=O)CCC2=O)c(=O)oc2cc3occ(C4CCCCC4)c3cc12,1830
4,Cc1c(-c2nsc(=O)o2)c(=O)oc2cc3occ(-c4cccs4)c3cc12,141

# Target: T3, Proteasome Macropain subunit MB1 (Homo sapiens, UniProt P28074)
# T3 sequence (P28074 whole entry): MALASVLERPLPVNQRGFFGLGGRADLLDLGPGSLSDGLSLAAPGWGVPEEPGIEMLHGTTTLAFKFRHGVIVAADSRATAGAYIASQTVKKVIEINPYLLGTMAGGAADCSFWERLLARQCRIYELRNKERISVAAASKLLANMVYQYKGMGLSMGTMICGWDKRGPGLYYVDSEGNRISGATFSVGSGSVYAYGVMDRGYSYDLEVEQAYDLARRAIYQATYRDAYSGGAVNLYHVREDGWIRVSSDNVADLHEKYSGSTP
# Test: Inhibition of human constitutive proteasome beta 5 subunit at 10 uM using Suc-LLVY-AMC as substrate preincubated for 30 mins followed by substrate addition measured for 120 mins by fluorescence based assay
# Conditions: 2 h
# How it was run: as §1
row,Compound,inhibition (INH)
1,COc1cccc(-c2coc3cc4oc(=O)c(-c5nsc(=O)o5)c(C)c4cc23)c1,Not Active
2,Cc1c(-c2nsc(=O)o2)c(=O)oc2cc3occ(-c4ccc(F)cc4)c3cc12,Not Active
3,Cc1c(-c2nsc(=O)o2)c(=O)oc2cc3occ(-c4cccs4)c3cc12,Not Active

# Target: T4, Proteasome subunit beta type-8 (Homo sapiens) (UniProt P28062)
# T4 sequence (whole entry): T2 sequence (P28062 whole entry)
# Test: Time-dependent inhibition of human immunoproteasome beta 5i subunit assessed as increase in IC50 value using Suc-LLVY-AMC as substrate co-incubated with substrate without preincubation by fluorescence based analysis relative to 30 mins preincubated compound-treated control
# Conditions: not given
# How it was run: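 IC50 against immunoproteasome beta5i (Suc-LLVY-AMC) determined without pre-incubating compound with enzyme before substrate addition, compared against pre-incubated assay.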
row,Compound,inhibition
1,Cc1c(-c2nsc(=O)o2)c(=O)oc2cc3occ(-c4cccs4)c3cc12,Active

# Target: T5, Proteasome subunit beta type-9 (Homo sapiens) (UniProt P28065)
# T5 sequence (whole entry): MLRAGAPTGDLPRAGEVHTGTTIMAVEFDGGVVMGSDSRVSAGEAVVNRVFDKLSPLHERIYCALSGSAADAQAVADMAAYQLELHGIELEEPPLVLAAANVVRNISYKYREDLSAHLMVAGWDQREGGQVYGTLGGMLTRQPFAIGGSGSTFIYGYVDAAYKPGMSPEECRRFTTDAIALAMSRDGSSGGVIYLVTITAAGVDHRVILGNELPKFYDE
# Test: Inhibition of human immunoproteasome beta 1i subunit at 10 uM using Ac-PAL-AMC as substrate preincubated for 30 mins followed by substrate addition measured for 120 mins by fluorescence based assay
# Conditions: not given
# How it was run: as §1
row,Compound,inhibition
1,COc1cccc(-c2coc3cc4oc(=O)c(-c5nsc(=O)o5)c(C)c4cc23)c1,inactive
2,Cc1c(-c2nsc(=O)o2)c(=O)oc2cc3occ(-c4ccc(F)cc4)c3cc12,inactive
3,Cc1c(-c2nsc(=O)o2)c(=O)oc2cc3occ(-c4cccs4)c3cc12,inactive

# Target: T4, Proteasome subunit beta type-8 (Homo sapiens)
# Test: Inhibition of human immunoproteasome beta 5i subunit using Suc-LLVY-AMC as substrate assessed as residual activity at 10 uM preincubated for 30 mins followed by substrate addition measured for 120 mins by fluorescence based assay relative to control
# Conditions: not given
# How it was run: as §1
row,Compound,Activity [%]
1,Cc1c(CCC(=O)NCC#N)c(=O)oc2cc3occ(C4CCCCC4)c3cc12,102
2,Cc1c(CC(=O)ON2C(=O)CCC2=O)c(=O)oc2cc3occ(C4CCCCC4)c3cc12,62
3,Cc1c(CC(=O)N(C)CC#N)c(=O)oc2cc3occ(C4CCCCC4)c3cc12,101
4,Cc1c(CC(=O)NCC#N)c(=O)oc2cc3occ(C4CCCCC4)c3cc12,99
5,Cc1c(CCC(=O)N(C)CC#N)c(=O)oc2cc3occ(C4CCCCC4)c3cc12,111

# Target: T3, Proteasome Macropain subunit MB1
# Test: Inhibition of human constitutive proteasome beta 5 subunit using Suc-LLVY-AMC as substrate preincubated for 30 mins followed by substrate addition measured for 120 mins by fluorescence based assay
# Conditions: not given
row,Compound,IC50
1,COc1cccc(-c2coc3cc4oc(=O)c(-c5nsc(=O)o5)c(C)c4cc23)c1,Nd(Insoluble)
2,Cc1c(-c2nsc(=O)o2)c(=O)oc2cc3occ(-c4ccc(F)cc4)c3cc12,Nd(Insoluble)
3,Cc1c(-c2nsc(=O)o2)c(=O)oc2cc3occ(-c4cccs4)c3cc12,Nd(Insoluble)

# Target: T6, Proteasome subunit beta type-10 (Homo sapiens, UniProt P40306)
# T6 sequence (P40306 whole entry): T1 sequence (whole entry)
# Test: Inhibition of human immunoproteasome beta 2i subunit using Boc-LRR-AMC as substrate preincubated for 30 mins followed by substrate addition measured for 120 mins by fluorescence based assay
# Conditions: not given
row,Compound,IC50
1,COc1cccc(-c2coc3cc4oc(=O)c(-c5nsc(=O)o5)c(C)c4cc23)c1,Nd(Insoluble)
2,Cc1c(-c2nsc(=O)o2)c(=O)oc2cc3occ(-c4ccc(F)cc4)c3cc12,Nd(Insoluble)
3,Cc1c(-c2nsc(=O)o2)c(=O)oc2cc3occ(-c4cccs4)c3cc12,Nd(Insoluble)

# Target: T7, Proteasome subunit beta type-9 (Homo sapiens, UniProt P28065)
# T7 sequence (P28065 whole entry): T5 sequence (whole entry)
# Test: Inhibition of human immunoproteasome beta 1i subunit using Ac-PAL-AMC as substrate preincubated for 30 mins followed by substrate addition measured for 120 mins by fluorescence based assay
# Conditions: not given
row,Compound,IC50
1,COc1cccc(-c2coc3cc4oc(=O)c(-c5nsc(=O)o5)c(C)c4cc23)c1,Nd(Insoluble)
2,Cc1c(-c2nsc(=O)o2)c(=O)oc2cc3occ(-c4ccc(F)cc4)c3cc12,Nd(Insoluble)
3,Cc1c(-c2nsc(=O)o2)c(=O)oc2cc3occ(-c4cccs4)c3cc12,Nd(Insoluble)

# From ChEMBL document CHEMBL4334435, “A focused structure-activity relationship study of psoralen-based immunoproteasome inhibitors” (Medchemcomm, 2019)
